Measurements: paper PMC2756064 (Journal of medicinal chemistry, 2009)
Each block holds one molecule with its values, some of them ahead of it. Square brackets hold non-standard residues; d marks the D form. Peptide text beside a SMILES is read from it. * marks the point of attachment. Hmp(2R,3S) = CC[C@H](C)[C@@H](O)C(=O)O; Sta = CC(C)C[C@H](N)[C@@H](O)CC(=O)O; NMe2Val = CC(C)[C@@H](C(=O)*)N(C)C; dNMeF = CN[C@H](Cc1ccccc1)C(=O)O; NMeQ = CN[C@@H](CCC(N)=O)C(=O)O; dHiv = CC(C)[C@@H](O)C(=O)O; Hiv = CC(C)[C@H](O)C(=O)O; Isovaleryl = CC(C)CC(=O)*

Columns and labels:
Cathepsin E = biological target: T1, Cathepsin E (Homo sapiens, UniProt P14091); assay: Protease inhibition screen and IC50 assay, cathepsin E; format: biochemical; details: result in words
T1 sequence (P14091 54-396): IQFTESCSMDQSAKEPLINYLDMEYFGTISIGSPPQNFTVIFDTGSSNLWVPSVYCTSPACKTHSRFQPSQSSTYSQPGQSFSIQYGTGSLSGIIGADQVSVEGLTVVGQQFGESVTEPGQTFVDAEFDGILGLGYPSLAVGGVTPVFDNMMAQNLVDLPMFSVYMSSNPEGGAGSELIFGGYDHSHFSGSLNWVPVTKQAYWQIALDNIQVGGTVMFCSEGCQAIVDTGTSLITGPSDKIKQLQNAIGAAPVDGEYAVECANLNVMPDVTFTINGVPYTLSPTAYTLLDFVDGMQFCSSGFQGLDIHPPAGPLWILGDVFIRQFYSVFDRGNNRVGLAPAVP

[1] = test system: monocyte derived dendritic cells and CD4+ T cells (autologous); assay: Autologous mixed lymphocyte reaction; format: cell-based, human; details: autologous MLR
[2] = test system: monocyte derived dendritic cells and CD4+ T cells (allogeneic); assay: Allogeneic mixed lymphocyte reaction; format: cell-based, human; details: allogeneic MLR
TACE = TACE (Homo sapiens, UniProt P78536); assay: Protease inhibition screen and IC50 assay, TACE; format: biochemical; details: 10 μM, panel of 59 proteases
Sequence of TACE (P78536 215-824): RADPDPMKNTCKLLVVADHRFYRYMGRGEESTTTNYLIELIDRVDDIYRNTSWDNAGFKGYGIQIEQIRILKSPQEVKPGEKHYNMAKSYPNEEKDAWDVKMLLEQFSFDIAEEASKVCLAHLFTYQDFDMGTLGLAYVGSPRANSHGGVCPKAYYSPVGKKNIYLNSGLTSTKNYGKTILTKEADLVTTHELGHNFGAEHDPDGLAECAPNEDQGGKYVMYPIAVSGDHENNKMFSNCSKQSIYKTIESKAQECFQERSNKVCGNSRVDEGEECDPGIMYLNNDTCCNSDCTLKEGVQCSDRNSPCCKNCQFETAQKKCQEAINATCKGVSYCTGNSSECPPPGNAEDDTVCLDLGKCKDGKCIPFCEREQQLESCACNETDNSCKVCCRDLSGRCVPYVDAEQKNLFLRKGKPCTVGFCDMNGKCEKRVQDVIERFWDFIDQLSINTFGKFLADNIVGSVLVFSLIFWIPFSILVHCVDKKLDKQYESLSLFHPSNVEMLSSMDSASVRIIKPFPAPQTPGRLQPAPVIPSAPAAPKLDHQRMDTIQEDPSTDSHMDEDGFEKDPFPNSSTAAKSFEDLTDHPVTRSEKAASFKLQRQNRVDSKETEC

ADAM9 = biological target: T2, ADAM9 (Homo sapiens, UniProt Q13443); assay: Protease inhibition screen and IC50 assay, ADAM9; format: biochemical; details: 10 μM, panel of 59 proteases
T2 sequence (Q13443 29-819): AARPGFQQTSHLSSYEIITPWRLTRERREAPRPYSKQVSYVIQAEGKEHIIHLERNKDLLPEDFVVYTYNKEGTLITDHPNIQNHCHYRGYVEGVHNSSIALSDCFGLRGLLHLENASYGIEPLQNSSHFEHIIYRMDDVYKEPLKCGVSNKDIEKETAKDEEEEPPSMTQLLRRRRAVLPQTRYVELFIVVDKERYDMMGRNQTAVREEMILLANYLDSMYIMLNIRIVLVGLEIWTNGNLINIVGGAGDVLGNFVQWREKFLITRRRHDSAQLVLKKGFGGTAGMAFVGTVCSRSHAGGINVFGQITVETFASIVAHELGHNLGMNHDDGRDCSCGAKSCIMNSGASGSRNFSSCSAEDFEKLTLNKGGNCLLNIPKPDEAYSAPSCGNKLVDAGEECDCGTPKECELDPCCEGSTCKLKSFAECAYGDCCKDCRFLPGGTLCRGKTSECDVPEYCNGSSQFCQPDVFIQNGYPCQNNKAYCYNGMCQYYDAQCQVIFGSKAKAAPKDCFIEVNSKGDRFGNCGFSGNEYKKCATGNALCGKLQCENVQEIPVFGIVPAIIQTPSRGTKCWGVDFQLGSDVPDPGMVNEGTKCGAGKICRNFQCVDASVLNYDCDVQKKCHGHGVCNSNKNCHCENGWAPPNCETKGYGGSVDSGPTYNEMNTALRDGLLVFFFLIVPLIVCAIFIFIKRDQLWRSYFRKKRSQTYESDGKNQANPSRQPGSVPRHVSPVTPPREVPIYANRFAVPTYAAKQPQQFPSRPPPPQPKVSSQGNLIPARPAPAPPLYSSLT

[3] = test system: human peripheral blood mononuclear cells (CD3+ T cells); assay: T cell proliferation in PBMCs in response to exogenous antigen; format: cell-based
In short: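 Human PBMCs were isolated from buffy coats by Ficoll-Hypaque density gradient centrifugation, washed in PBS, and checked for viability by trypan blue. They were cultured in RPMI 1640 with 2 mM L-glutamine, penicillin/streptomycin and 10% FBS, with test compound at various concentrations. Cells were antibody-stained for 30 min at 4 °C, then permeabilised for intracellular staining and fixed in 2% paraformaldehyde. Lymphocytes were gated by forward/side scatter, with 50,000 cells per sample and isotype controls.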

ADAM10 = biological target: T3, ADAM10 (Homo sapiens, UniProt O14672); assay: Protease inhibition screen and IC50 assay, ADAM10; format: biochemical; details: 10 μM, panel of 59 proteases
T3 sequence (O14672 214-748): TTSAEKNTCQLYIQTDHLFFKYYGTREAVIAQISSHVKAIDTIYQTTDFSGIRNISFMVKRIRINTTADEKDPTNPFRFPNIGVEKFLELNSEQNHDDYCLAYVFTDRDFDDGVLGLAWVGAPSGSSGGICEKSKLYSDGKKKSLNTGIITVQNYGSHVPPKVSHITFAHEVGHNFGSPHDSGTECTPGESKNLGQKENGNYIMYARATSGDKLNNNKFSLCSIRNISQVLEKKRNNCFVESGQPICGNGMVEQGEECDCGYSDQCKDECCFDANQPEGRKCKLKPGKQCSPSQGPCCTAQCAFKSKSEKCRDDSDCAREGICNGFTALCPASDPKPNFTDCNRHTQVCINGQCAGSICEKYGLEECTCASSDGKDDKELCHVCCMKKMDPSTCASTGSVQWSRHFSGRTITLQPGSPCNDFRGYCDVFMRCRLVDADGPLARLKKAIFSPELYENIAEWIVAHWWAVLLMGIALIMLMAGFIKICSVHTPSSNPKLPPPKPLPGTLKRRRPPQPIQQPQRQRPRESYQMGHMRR

[4] = test system: MCF7 cell lysate (cellular cathepsins D and E); assay: Inhibition of cellular cathepsins in MCF7 cell lysate; format: biochemical
[5] = Solubility in DMSO for dilution series; format: physicochemical

- discrimination between cathepsins D and E (Cathepsin E): did not discriminate
SMILES: CC(C)CC(=O)N[C@H](C(=O)N[C@H](C(=O)N[C@@H](CC(C)C)[C@@H](O)CC(=O)N[C@@H](C)C(=O)N[C@@H](CC(C)C)[C@@H](O)CC(=O)O)C(C)C)C(C)C [Pepstatin A, pepstatin A] (Isovaleryl-VV[Sta]A[Sta]-OH)

SMILES: COC(=O)[C@@H]1CCCN1C(=O)[C@@H](Cc1ccccc1)N(C)C(=O)[C@H](C)NC(=O)[C@@H](NC(=O)C[C@H](O)[C@H](CC(C)C)NC(=O)[C@H](CC(N)=O)NC(=O)[C@H](CC(C)C)NC(=O)[C@H](OC(=O)[C@@H](OC(=O)[C@H](C(C)C)N(C)C)C(C)C)C(C)C)[C@@H](C)O [Compound 1, grassystatin A] (NMe2Val-[Hiv][dHiv]LN[Sta]TA[dNMeF]P-OMe)
- interferon-γ (IFN-γ) in response to antigen presentation [1]: inhibit upregulation
- interleukin-17 (IL-17) in response to antigen presentation [1]: inhibit upregulation
- T cell proliferation ([1]; TTc + PMA, 5 days): reduce T cell proliferation in a dose dependent manner
- IFN-γ production [2]: significant downregulation
- IL-17 production [2]: significant downregulation
- inhibitory activity in protease screen (TACE): compromised activities
- inhibitory activity in protease screen (ADAM9): compromised activities
- T cell proliferation in response to exogenous antigen (TTc) ([3]; 10 μM, CD3+ lymphocytes): significantly reduce
- T cell viability ([3]; same experiment, data not shown): unaffected
- inhibitory activity in protease screen (ADAM10): compromised activities
- decrease in potency compared to purified cathepsin E ([4]; MCF7 lysate): 564 fold
- difference in IC50 compared to pepstatin A ([4]; MCF7 lysate): 100 fold
- IC50 ([4]; read-out: apparent IC50, MCF7 lysate treated directly): ~500 nM

SMILES: CC[C@H](C)[C@H](NC(=O)C[C@H](O)[C@H](CC(C)C)NC(=O)[C@H](CCC(N)=O)N(C)C(=O)[C@H](CC(C)C)NC(=O)[C@H](O)[C@@H](C)CC)C(=O)NCC(=O)N(C)[C@H](Cc1ccccc1)C(=O)N1CCC[C@H]1C(=O)OC [Compound 3, grassystatin C] ({Hmp(2R,3S)}-L[NMeQ][Sta]IG[dNMeF]P-OMe)
- solubility in DMSO [5]: insoluble in DMSO
